Tested on: U2OS
Experiment: Multiplex assay against U2OS
Format: toxicity, cell-based
Settings: human
Method in brief: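 On a CQ1 microscope at 37°C and 5% CO2, live cells were imaged after compound addition. They had been stained at seeding with Hoechst33342, BioTracker Green Microtubule Cytoskeleton Dye, MitoTracker Red and Annexin V Alexa Fluor 680. CellPathfinder machine-learning gating assigned cells to Hoechst high-intensity objects or normal cells, normal cells to healthy, pyknosed or fragmented nuclei, and pyknosed cells to mitotic or apoptotic. Tubulin, mitochondrial-mass and membrane-permeability phenotypes are per cents of healthy-nucleus cells.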

[1] = 12 h, 1 µM, compound concentration 1 uM, replicate 1
[2] = 12 h, 1 µM, compound concentration 1 uM, replicate 2
[3] = 12 h, 10 µM, compound concentration 10 uM, replicate 1
[4] = 12 h, 10 µM, compound concentration 10 uM, replicate 2
[5] = 24 h, 1 µM, compound concentration 1 uM, replicate 1
[6] = 24 h, 1 µM, compound concentration 1 uM, replicate 2
[7] = 24 h, 10 µM, compound concentration 10 uM, replicate 1
[8] = 24 h, 10 µM, compound concentration 10 uM, replicate 2
[9] = 48 h, 1 µM, compound concentration 1 uM, replicate 1
[10] = 48 h, 1 µM, compound concentration 1 uM, replicate 2
[11] = 48 h, 10 µM, compound concentration 10 uM, replicate 1
[12] = 48 h, 10 µM, compound concentration 10 uM, replicate 2

## O=C1NCN(c2ccccc2)C12CCN(CCCOc1ccc(F)cc1)CC2 [SPIRAMIDE]
[1]
  Population Apoptotic (%): 22%
  Population Fragmented Nuclei (%): 16%
  Population Healthy Nuclei (%): 77%
  Population Hoechst High Intensity Objects (%): 6%
  Population Membrane Permeable-Phenotype (%): 1%
  Population Mitochondria Different-Phenotype (%): 9%
  Population Mitotic Cells (%): 77%
  Population Normal (%): 93%
  Population Pyknosed Nuclei (%): 6%
  Population Tubulin-Different-Phenotype (%): 10%
  Total Cell Count: 210
[2]
  Population Apoptotic (%): 0%
  Population Fragmented Nuclei (%): 10%
  Population Healthy Nuclei (%): 88%
  Population Hoechst High Intensity Objects (%): 7%
  Population Membrane Permeable-Phenotype (%): 0%
  Population Mitochondria Different-Phenotype (%): 10%
  Population Mitotic Cells (%): 100%
  Population Normal (%): 92%
  Population Pyknosed Nuclei (%): 1%
  Population Tubulin-Different-Phenotype (%): 6%
  Total Cell Count: 74
[3]
  Population Apoptotic (%): 36%
  Population Fragmented Nuclei (%): 16%
  Population Healthy Nuclei (%): 51%
  Population Hoechst High Intensity Objects (%): 10%
  Population Membrane Permeable-Phenotype (%): 4%
  Population Mitochondria Different-Phenotype (%): 74%
  Population Mitotic Cells (%): 63%
  Population Normal (%): 90%
  Population Pyknosed Nuclei (%): 31%
  Population Tubulin-Different-Phenotype (%): 50%
  Total Cell Count: 145
[4]
  Population Apoptotic (%): 50%
  Population Fragmented Nuclei (%): 3%
  Population Healthy Nuclei (%): 88%
  Population Hoechst High Intensity Objects (%): 8%
  Population Membrane Permeable-Phenotype (%): 2%
  Population Mitochondria Different-Phenotype (%): 27%
  Population Mitotic Cells (%): 50%
  Population Normal (%): 91%
  Population Pyknosed Nuclei (%): 7%
  Population Tubulin-Different-Phenotype (%): 12%
  Total Cell Count: 91
[5]
  Population Apoptotic (%): 27%
  Population Fragmented Nuclei (%): 8%
  Population Healthy Nuclei (%): 80%
  Population Hoechst High Intensity Objects (%): 7%
  Population Membrane Permeable-Phenotype (%): 0%
  Population Mitochondria Different-Phenotype (%): 5%
  Population Mitotic Cells (%): 72%
  Population Normal (%): 92%
  Population Pyknosed Nuclei (%): 11%
  Total Cell Count: 229
[6]
  Population Apoptotic (%): 0%
  Population Fragmented Nuclei (%): 7%
  Population Healthy Nuclei (%): 89%
  Population Hoechst High Intensity Objects (%): 6%
  Population Membrane Permeable-Phenotype (%): 2%
  Population Mitochondria Different-Phenotype (%): 7%
  Population Mitotic Cells (%): 100%
  Population Normal (%): 93%
  Population Pyknosed Nuclei (%): 3%
  Population Tubulin-Different-Phenotype (%): 7%
  Total Cell Count: 76
[7]
  Population Apoptotic (%): 41%
  Population Fragmented Nuclei (%): 18%
  Population Healthy Nuclei (%): 32%
  Population Hoechst High Intensity Objects (%): 8%
  Population Membrane Permeable-Phenotype (%): 10%
  Population Mitochondria Different-Phenotype (%): 71%
  Population Mitotic Cells (%): 58%
  Population Normal (%): 91%
  Population Pyknosed Nuclei (%): 48%
  Population Tubulin-Different-Phenotype (%): 31%
  Total Cell Count: 173
[8]
  Population Apoptotic (%): 27%
  Population Fragmented Nuclei (%): 3%
  Population Healthy Nuclei (%): 78%
  Population Hoechst High Intensity Objects (%): 6%
  Population Membrane Permeable-Phenotype (%): 2%
  Population Mitochondria Different-Phenotype (%): 21%
  Population Mitotic Cells (%): 72%
  Population Normal (%): 93%
  Population Pyknosed Nuclei (%): 18%
  Population Tubulin-Different-Phenotype (%): 10%
  Total Cell Count: 118
[9]
  Population Apoptotic (%): 25%
  Population Fragmented Nuclei (%): 9%
  Population Healthy Nuclei (%): 85%
  Population Hoechst High Intensity Objects (%): 4%
  Population Membrane Permeable-Phenotype (%): 1%
  Population Mitochondria Different-Phenotype (%): 12%
  Population Mitotic Cells (%): 75%
  Population Normal (%): 95%
  Population Pyknosed Nuclei (%): 4%
  Population Tubulin-Different-Phenotype (%): 8%
  Total Cell Count: 288
[10]
  Population Apoptotic (%): 16%
  Population Fragmented Nuclei (%): 8%
  Population Healthy Nuclei (%): 84%
  Population Hoechst High Intensity Objects (%): 1%
  Population Membrane Permeable-Phenotype (%): 0%
  Population Mitochondria Different-Phenotype (%): 10%
  Population Mitotic Cells (%): 83%
  Population Normal (%): 98%
  Population Pyknosed Nuclei (%): 6%
  Population Tubulin-Different-Phenotype (%): 9%
  Total Cell Count: 106
[11]
  Population Apoptotic (%): 67%
  Population Fragmented Nuclei (%): 32%
  Population Healthy Nuclei (%): 21%
  Population Hoechst High Intensity Objects (%): 12%
  Population Membrane Permeable-Phenotype (%): 12%
  Population Mitochondria Different-Phenotype (%): 58%
  Population Mitotic Cells (%): 32%
  Population Normal (%): 87%
  Population Pyknosed Nuclei (%): 45%
  Population Tubulin-Different-Phenotype (%): 28%
  Total Cell Count: 265
[12]
  Population Apoptotic (%): 16%
  Population Fragmented Nuclei (%): 13%
  Population Healthy Nuclei (%): 78%
  Population Hoechst High Intensity Objects (%): 9%
  Population Membrane Permeable-Phenotype (%): 11%
  Population Mitochondria Different-Phenotype (%): 16%
  Population Mitotic Cells (%): 83%
  Population Normal (%): 90%
  Population Pyknosed Nuclei (%): 7%
  Population Tubulin-Different-Phenotype (%): 18%
  Total Cell Count: 182
